Measurements from different studies.
Protocols differ between the studies behind these lines.
Target: Dual specificity mitogen-activated protein kinase kinase 3 (MAP2K3, Homo sapiens, UniProt P46734)
Tested at: 1 µM
One construct used (P46734 1-347): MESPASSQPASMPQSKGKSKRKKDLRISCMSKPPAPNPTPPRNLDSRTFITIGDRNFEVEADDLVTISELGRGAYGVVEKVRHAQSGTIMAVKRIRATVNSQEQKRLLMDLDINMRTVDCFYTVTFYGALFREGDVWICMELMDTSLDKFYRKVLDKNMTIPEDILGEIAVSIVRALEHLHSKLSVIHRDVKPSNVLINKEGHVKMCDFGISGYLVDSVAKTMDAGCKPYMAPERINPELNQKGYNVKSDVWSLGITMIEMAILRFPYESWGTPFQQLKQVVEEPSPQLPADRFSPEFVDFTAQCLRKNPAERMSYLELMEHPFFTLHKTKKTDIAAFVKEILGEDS

SMILES	assay	remaining binding
COc1cnc(Nc2cccc(S(N)(=O)=O)c2)nc1N1CCN(c2ccccc2)C(=O)C1	binding, competition with immobilised ligand	84%
N#CC1(c2ccccn2)CCN(Cc2cc(C(=O)N3CCCC3)c(=O)n3ccccc23)CC1	cell-free assay, competition with immobilised ligand	81%
CCN1CCN(Cc2ccc(C(=O)Nc3ccc(C)c(Oc4ccc5c(c4)CC(=O)N5)c3)cc2C(F)(F)F)CC1	binding, competition with immobilised ligand	100%
c1ccc(N2CCN(Cc3nc4ccccc4[nH]3)CC2)nc1	binding, competition with immobilised ligand	96%
N[C@H]1CCN(c2nccc(-c3cnn4ncccc34)n2)C1	binding	67%
C=CC(=O)N1CCC(C(=O)NCC(=O)N2CCN(c3nc(-c4cnc(N)nc4C(F)F)nc(N4CCOCC4)n3)CC2)CC1	binding, competition with immobilised ligand	59%
CCCOc1ccc([C@H]2[C@H](C(=O)O)[C@@H](c3ccc4c(c3)OCO4)CN2CC(=O)Nc2c(CC)cccc2CC)cc1	cell-free assay, competition with immobilised ligand	60%
CC1CCCN1c1nccc(-c2cnn3ncccc23)n1 (stereo not shown)	binding	84%
CO[C@@H](C)c1c(Nc2ccc([C@H](N(C)C(=O)C3CCS(=O)(=O)CC3)C(F)(F)F)cc2)cnc2cc(Cl)nn12	cell-free assay, competition with immobilised ligand	93%
O=C(c1ccc(Nc2nccc(-c3cc4ccccc4s3)n2)cc1)N1CCC(N2CCCC2)CC1	binding, competition with immobilised ligand	42%
Cc1cnn2ncc(-c3ccnc(N(C)C)n3)c2c1	binding	83%
Cn1nc(C(F)(F)F)cc1-c1cnc(N2CCc3cc(S(=O)(=O)Nc4c(F)cc(Cl)cc4F)cc(N4CCCC4=O)c32)nc1	cell-free assay, competition with immobilised ligand	82%
Nc1ncc2c(n1)-c1c([nH]c3ccc(C#CC4CC4)cc13)CCCC2	binding, competition with immobilised ligand	93%
F[C@@H]1CCN(c2nccc(-c3cnn4ncccc34)n2)C1	binding	83%
CC1=C(C#N)[C@@H](c2ccc3[nH]nc(C)c3c2)C(C#N)=C(c2ccc(Cl)cc2)N1	cell-free assay, competition with immobilised ligand	53.5%
CN(C)c1ncc(F)c(-c2cnn3ncccc23)n1	binding	78%
O=C(NCCCN1CCOCC1)c1ccc(Nc2ncc(Cl)c(-c3ccc(Cl)s3)n2)cc1	binding, competition with immobilised ligand	51%
CNC(=O)[C@@H]1CC[C@@H](n2c(-c3ccc4cnccc4c3)nc3ccc(C(=O)NCc4cccc(C(N)=O)c4)cc32)C1	binding, competition with immobilised ligand	98%
O=C(NCCCN1CCOCC1)c1ccc(Nc2nccc(-c3cc4ccccc4s3)n2)cc1	binding, competition with immobilised ligand	47%
c1cnn2ncc(-c3ccnc(N4CCC45COC5)n3)c2c1	binding	31%
CN(C)c1ncnc(-c2ccc3nc(Nc4cc(CN5CCN(C(=O)CC(F)(F)F)CC5)ccn4)[nH]c3c2)c1Cl	cell-free assay, competition with immobilised ligand	73%
O=C(Nc1c[nH]nc1C(=O)NC1CCNCC1)c1cc(F)cc(F)c1	binding, competition with immobilised ligand	100%
